Results: ChEMBL document CHEMBL1143593, “In vitro metabolism of phenoxypropoxybiguanide analogues in human liver microsomes to potent antimalarial dihydrotriazines” (J Med Chem, 2005)
In brackets after ≈: the same amount, converted by molar mass.

Columns and labels:
[1] = Maximum velocity against human liver microsomes; (n=6); assay type: ADME, Microsome
Procedure, shortened: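 Pooled human liver microsomes, 1 mg/mL, in NADPH regenerating buffer (1.25 mM βNADP+, 3.3 mM glucose-6-phosphate, 3.3 mM MgCl2). Mix preincubated 5 min at 37 °C, then started with glucose-6-phosphate dehydrogenase (1 unit/mL final). Substrate at 25–500 µM, 90 min at 37 °C. Stopped with ice-cold acetonitrile containing internal standard. Dihydrotriazine metabolite quantified by LC-MS/MS against synthetic standard curves. Vmax from Michaelis–Menten nonlinear fit using only ≤200 µM data, n=6.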

Plasmodium falciparum [2] = assay: In vitro antimalarial activity for DHFR wild-type, chloroquine and pyrimethamine-sensitive Plasmodium falciparum D6; assay type: functional, organism-based
Procedure, shortened: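 [3H]-hypoxanthine incorporation assay in folate-free medium. Two-fold dilutions; range 5000 (or 2500) ng/mL to 5 pg/mL for parent biguanides, 5 ng/mL to 5 fg/mL for dihydrotriazine metabolites. DMSO ≤0.002%. 37 °C under 90% N2/5% CO2/5% O2; label added at 48 h, harvest at 72 h, scintillation counting. Triplicate on three occasions; IC50 by sigmoid nonlinear regression versus drug-free controls.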

Plasmodium falciparum [3] = assay: In vitro antimalarial activity for DHFR mutant, chloroquine and pyrimethamine-resistant Plasmodium falciparum W2

| Compound | Vmax [1] [nmol/min/mg] | IC50 (Plasmodium falciparum [2]) [ng/mL] | IC50 (Plasmodium falciparum [3]) [ng/mL] |
| --- | --- | --- | --- |
| CC(C)/N=C(N)/N=C(/N)NOCCCOc1ccccc1OC(F)(F)F | 13.3 | > 2500 | > 5000 |
| CC(C)NC(=N)NC(=N)NOCCCOc1cc(Cl)c(Cl)cc1Cl | 11.6 | 877 (≈ 2210 nM) | 3790 (≈ 9540 nM) |
| CC1(C)N=C(N)N=C(N)N1OCCCOc1ccc(OC(F)(F)F)cc1Cl |  | 0.01 (≈ 0.0244 nM) | 0.031 (≈ 0.0756 nM) |
| CC1(C)N=C(N)N=C(N)N1OCCCOc1ccc(OC(F)(F)F)cc1 |  | 0.01 (≈ 0.0266 nM) | 0.052 (≈ 0.139 nM) |
| CC(C)/N=C(N)/N=C(/N)NOCCCOc1ccc(OCC(F)(F)F)cc1 | 18.7 | > 2500 | > 5000 |
| CC(C)NC(=N)NC(=N)NOCCCOc1ccc(Cl)c(Cl)c1 | 27.7 | 845 (≈ 2330 nM) | 2550 (≈ 7040 nM) |
| N=C(NOCCCOc1ccc(OC(F)(F)F)cc1)NC(=N)NC1CC1 |  | > 2500 | > 5000 |
| CC1(C)N=C(N)N=C(N)N1OCCCOc1ccc(C(F)(F)F)cc1 |  | 0.01 (≈ 0.0278 nM) | 0.063 (≈ 0.175 nM) |
| [H]/N=C(\N/C(=N/[H])Nc1ccc(Cl)cc1)NC(C)C [PROGUANIL] | 19.6 | > 5000 | > 5000 |
| CC1(C)N=C(N)N=C(N)N1OCCCOc1cc(Cl)c(Cl)cc1Cl |  | 0.02 (≈ 0.0507 nM) | 0.016 (≈ 0.0405 nM) |
| CC(C)/N=C(N)/N=C(/N)NOCCCOc1ccc(C(F)(F)F)cc1Cl | 15.4 | 2230 (≈ 5640 nM) | > 5000 |
| CC(C)NC(=N)NC(=N)NOCCCOc1ccc(OC(F)(F)F)cc1 | 13.5 | > 2500 | > 5000 |
| CC(C)/N=C(N)/N=C(/N)NOCCCOc1ccc(C(F)(F)F)cc1 | 10.8 | > 2500 | > 5000 |
| CC1(C)N=C(N)N=C(N)N1OCCCOc1ccc(Cl)c(Cl)c1 |  | 0.009 (≈ 0.025 nM) | 0.028 (≈ 0.0777 nM) |
| CC1(C)N=C(N)N=C(N)N1OCCCOc1ccc(OCC(F)(F)F)cc1Cl |  | 0.022 (≈ 0.0519 nM) | 0.081 (≈ 0.191 nM) |
| CC1(C)N=C(N)N=C(N)N1c1ccc(Cl)cc1 [CYCLOGUANIL] |  | 0.328 (≈ 1.3 nM) | > 2.5 |
| CC1(C)N=C(N)N=C(N)N1OCCCOc1ccccc1OC(F)(F)F |  | 0.022 (≈ 0.0586 nM) | 0.053 (≈ 0.141 nM) |
| CCc1nc(N)nc(N)c1-c1ccc(Cl)cc1 [PYRIMETHAMINE] |  | 1.2 (≈ 4.82 nM) | 130 (≈ 523 nM) |
